≈ marks a conversion by molar mass, not a printed value.

By MIC is commonly meant the smallest concentration in the dilution series that meets the test's criterion for growth inhibition. Read a low MIC as a more susceptible organism.

Assay [1] deals with Streptococcus pyogenes. Nature of the assay: Antibacterial activity against Streptococcus pyogenes RITCC 1940 at 10 ug after overnight incubation by agar well diffusion method. It counts as functional, organism-based. The procedure, abridged:
(§1)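 Bacteria were enriched in 1 ml Mueller–Hinton broth at 37 °C for 12 h, then cultured on Mueller–Hinton agar. Wells were cut with a 6 mm cork borer and filled with test solution, with gentamicine as the standard antibiotic. Plates were incubated overnight at 37 °C and inhibition-zone diameters were measured. Values are the average of triplicates. A methanol-only blank was included.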
Background: Agar diffusion results depend on both activity and mobility in agar.

The subject of assay [2] is Bacillus anthracis. Nature of the assay: Antibacterial activity against Bacillus anthracis RITCC 1036 at 10 ug after overnight incubation by agar well diffusion method. The assay is classed as functional, organism-based.
For assay [3], the system named is Klebsiella pneumoniae. Nature of the assay: Antibacterial activity against Klebsiella pneumoniae RITCC 1249 at 10 ug after overnight incubation by agar well diffusion method. The assay is classed as functional, organism-based. The procedure, abridged:
as §1

Assay [4] relates to Streptococcus pyogenes. Nature of the assay: Antibacterial activity against Streptococcus pyogenes RITCC 1940 at 100 ul after overnight incubation by agar well diffusion method. It counts as functional. Put shortly:
(§2)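 Agar well diffusion. Inoculum came from a 12 h, 37 °C enrichment culture in 1 ml Mueller–Hinton broth and was spread on Mueller–Hinton agar. Wells cut with a 6 mm cork borer and filled with 100 µL of compound solution; methanol blank. Incubated overnight at 37 °C, then inhibition zone diameter measured. Triplicate, averaged.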

Assay [5] deals with Streptococcus agalactiae. Nature of the assay: Antibacterial activity against Streptococcus agalactiae RITCC 1913 at 100 ul after overnight incubation by agar well diffusion method. It counts as functional. The procedure, abridged:
as §2

The subject of assay [6] is Staphylococcus aureus. Briefly: Antibacterial activity against Staphylococcus aureus RITCC 1885 at 100 ul after overnight incubation by agar well diffusion method. It counts as functional. Put shortly:
as §2

Assay [7] deals with Bacillus anthracis. Briefly: Antibacterial activity against Bacillus anthracis RITCC 1036 at 100 ul after overnight incubation by agar well diffusion method. It counts as functional.
Assay [8] relates to Klebsiella pneumoniae. Briefly: Antibacterial activity against Klebsiella pneumoniae RITCC 1249 at 100 ul after overnight incubation by agar well diffusion method. The assay is classed as functional. Put shortly: as §2
Assay [9] relates to Pseudomonas aeruginosa. Nature of the assay: Antibacterial activity against Pseudomonas aeruginosa RITCC 1547 at 100 ul after overnight incubation by agar well diffusion method. The assay is classed as functional. Put shortly:
as §2

Assay [10] relates to Streptococcus pyogenes. Nature of the assay: Antibacterial activity against Streptococcus pyogenes RITCC 1940 after 24 hrs by macrodilution broth susceptibility assay. The assay is classed as functional. Conditions: RITCC 1940, 24 h. The procedure, abridged:
(§3)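 Macro-dilution broth series of 12 tubes, each holding 1 ml Mueller–Hinton broth. Tube one received 1 ml of 100 mg/ml test solution, then serial dilution down the series. Added 1 ml bacterial suspension matched to 0.5 McFarland (1.5 ×10⁸ cfu/ml). Incubated 37 °C for 24 h. MIC taken as the last tube without turbidity.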

For assay [11], the system named is Streptococcus agalactiae. Nature of the assay: Antibacterial activity against Streptococcus agalactiae RITCC 1913 after 24 hrs by macrodilution broth susceptibility assay. Conditions: RITCC 1913, 24 h. The assay is classed as functional. Put shortly: as §3
The subject of assay [12] is Staphylococcus aureus. Briefly: Antibacterial activity against Staphylococcus aureus RITCC 1885 after 24 hrs by macrodilution broth susceptibility assay. To be noted: RITCC 1885, 24 h. The assay is classed as functional. Put shortly:
as §3

The test system of assay [13] is Bacillus anthracis. Briefly: Antibacterial activity against Bacillus anthracis RITCC 1036 after 24 hrs by macrodilution broth susceptibility assay. It counts as functional. Conditions: RITCC 1036, 24 h.
The subject of assay [14] is Klebsiella pneumoniae. Nature of the assay: Antibacterial activity against Klebsiella pneumoniae RITCC 1249 after 24 hrs by macrodilution broth susceptibility assay. Conditions: RITCC 1249, 24 h. It counts as functional. Put shortly:
as §3

Assay [15] has as its system Pseudomonas aeruginosa. Briefly: Antibacterial activity against Pseudomonas aeruginosa RITCC 1547 after 24 hrs by macrodilution broth susceptibility assay. The assay is classed as functional. Conditions: RITCC 1547, 24 h. The procedure, abridged:
as §3

As for GENTAMICIN, the inhibition zone (IZ) in the assay on Streptococcus pyogenes [1] turned out to be 20 mm; with Bacillus anthracis [2] it was 32 mm; with Klebsiella pneumoniae [3], 20 mm.
Take `Oc1ccc(Br)cc1/C=N/CCSCCc1ccccn1`: the “inhibition zone (IZ)” value in the assay with Streptococcus pyogenes [4] stood at 40 mm; in the assay on Streptococcus agalactiae [5] it was 50 mm; with Staphylococcus aureus [6], 40 mm; with Bacillus anthracis [7], 50 mm; in the assay with Klebsiella pneumoniae [8], 30 mm; in the assay on Pseudomonas aeruginosa [9], 20 mm. For the same compound, the minimum inhibitory concentration (MIC) came to 6.25 mg/mL (≈ 17.1 mM) against Streptococcus pyogenes [10]; 3.12 mg/mL (≈ 8.55 mM) against Streptococcus agalactiae [11]; 6.25 mg/mL (≈ 17.1 mM) in the assay on Staphylococcus aureus [12]; 3.12 mg/mL (≈ 8.55 mM) in the assay with Bacillus anthracis [13]; 12.5 mg/mL (≈ 34.2 mM) in the assay with Klebsiella pneumoniae [14]; 25 mg/mL (≈ 68.4 mM) against Pseudomonas aeruginosa [15].
In the case of `O=[N+]([O-])c1ccc(O)c(/C=N/CCSCCc2ccccn2)c1`, the “inhibition zone (IZ)” value stood at 40 mm in the assay with Streptococcus pyogenes [4]; 30 mm with Streptococcus agalactiae [5]; 20 mm in the assay on Staphylococcus aureus [6]; 20 mm in the assay with Bacillus anthracis [7]; 20 mm with Klebsiella pneumoniae [8]; 20 mm with Pseudomonas aeruginosa [9]. Further, the MIC in the assay with Streptococcus pyogenes [10] came out at 6.25 mg/mL (≈ 18.9 mM); against Streptococcus agalactiae [11], 12.5 mg/mL (≈ 37.7 mM); in the assay on Staphylococcus aureus [12], 25 mg/mL (≈ 75.4 mM); against Bacillus anthracis [13], 25 mg/mL (≈ 75.4 mM); with Klebsiella pneumoniae [14], 25 mg/mL (≈ 75.4 mM); in the assay with Pseudomonas aeruginosa [15], 25 mg/mL (≈ 75.4 mM).
Turning to `COc1ccc(O)c(/C=N/CCSCCc2ccccn2)c1`, the “inhibition zone (IZ)” value in the assay on Streptococcus pyogenes [4] was determined as 40 mm; with Streptococcus agalactiae [5] it was 20 mm; with Staphylococcus aureus [6] it was 10 mm; with Bacillus anthracis [7], 20 mm; in the assay with Klebsiella pneumoniae [8], 20 mm; in the assay with Pseudomonas aeruginosa [9] it was 10 mm. Further, the minimal inhibitory concentration (MIC) in the assay on Streptococcus pyogenes [10] is 6.25 mg/mL (≈ 19.8 mM); in the assay on Streptococcus agalactiae [11], 25 mg/mL (≈ 79 mM); against Staphylococcus aureus [12], 50 mg/mL (≈ 158 mM); in the assay on Bacillus anthracis [13] it was 25 mg/mL (≈ 79 mM); in the assay with Klebsiella pneumoniae [14], 25 mg/mL (≈ 79 mM); against Pseudomonas aeruginosa [15], 50 mg/mL (≈ 158 mM).

The values are drawn from ChEMBL document CHEMBL1155281, “Synthesis, spectroscopic characterization and antibacterial activity of new cobalt(II) complexes of unsymmetrical tetradentate (OSN2) Schiff base ligands” (2009).
